From ChEMBL document CHEMBL5335768, “Expanding the knowledge around antitubercular 5-(2-aminothiazol-4-yl)isoxazole-3-carboxamides: Hit-to-lead optimization and release of a novel antitubercular chemotype via scaffold derivatization” (Eur J Med Chem, 2023)
Values after ≈ are worked out from the molar mass of the structure shown. Active and inactive are the calls of the source. The calls are words filed in the database; no cut-off is given here.

Columns and labels:
[1] = Drug metabolism in human liver microsomes assessed as 5-(2-((4-(hydroxymethyl)phenyl)amino)thiazol-4-yl)-N-phenylisoxazole-3-carboxamide formation at 100 uM measured after 180 mins by HR-MS analysis; format: ADME, Microsome; conditions: 3 h
Outline: (§1)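 Metabolite ID: test compound at 100 μM initial concentration in pooled HLM incubates. Aliquots were taken at start and after 180 min, quenched with ACN, centrifuged and analysed by full-scan LC-HR-MS (Orbitrap, ESI+ and ESI−, resolution 15000). Data-dependent CID MS/MS was acquired at 30–35 V.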

[2] = Half life in human liver microsomes at 1 uM preincubated with NADP+ for 5 mins prior to compound addition by HPLC-MRM-MS analysis; format: ADME, Microsome
Outline: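 Pooled HLM at 1 mg/mL protein in 100 mM PBS pH 7.4 with an NADPH-regenerating mix: G6P 10 mM, NADP+ 2 mM, MgCl2 5 mM, G6PDH 1.5 U/mL (stock concentrations). Pre-incubated 5 min at 37 °C, then compound added to 1 μM final (1% DMSO).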

Mycobacterium marinum [3] = test: Antitubercular activity against mCherry-labeled Mycobacterium marinum infected in Zebra fish larvae assessed as reduction in granuloma formation at 6 to 8 ng, iv; format: functional, organism-based; conditions: dose 6-8 ng
[4] = Drug metabolism in human liver microsomes assessed as 5-(2-((3-hydroxy-4-methylphenyl)amino)thiazol-4-yl)-N-phenylisoxazole-3-carboxamide formation at 100 uM measured after 180 mins by HR-MS analysis; format: ADME, Microsome; conditions: 3 h; outline: as §1
[5] = tested on: Mycobacterium tuberculosis; test: Antitubercular activity against Mycobacterium tuberculosis H37Rv assessed as inhibition of bacterial growth incubated for 7 days by REMA method; format: functional; conditions: Mycobacterium tuberculosis, H37Rv, 168 h; time 7 day; read-out: MIC90
[6] = Toxicity in Zebrafish infected with Mycobacterium marinum assessed as enlarged heart at 6 to 8 ng. iv; design: species or system Danio rerio; conditions: in vivo, dose 6-8 ng
[7] = Drug metabolism in human liver microsomes assessed as retention time of metabolite with molecular mass [M+30] at 250 nM by HPLC-MS/MS analysis; format: ADME, Microsome; conditions: 0.25 µM
[8] = Cytotoxicity against human THP-1 cells assessed as reduction in cell viability measured after 72 hrs by MTT assay; format: toxicity, cell-based
Outline: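 THP-1 monocytes were differentiated to macrophages with PMA 100 ng/mL for 72 h. They were then exposed to compounds at 1, 10, 50 and 100 μM for 72 h, each tested twice. MTT at 1 mg/mL in RPMI with 5% FBS was added for 2 h at 37 °C; formazan was dissolved in DMSO and read at 570 nm. Viability is given as % of control; IC50 from non-linear regression.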

[9] = Drug metabolism in human liver microsomes assessed as retention time of 5-(2-((3-hydroxy-4-methylphenyl)amino)thiazol-4-yl)-N-phenylisoxazole-3-carboxamide at 250 nM by HPLC-MS/MS analysis; format: ADME, Microsome; conditions: 0.25 µM
Outline: (§2)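 Spiking: 10 μL HLM incubate was diluted with 90 μL ACN alone or with 250 nM of each synthetic hydroxylated standard in ACN. After centrifugation, HPLC-MS/MS retention times were compared for co-elution with the metabolites.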

[10] = Toxicity in Zebrafish infected with Mycobacterium marinum assessed as enlarged yolk sac area at 6 to 8 ng. iv; design: species or system Danio rerio; conditions: in vivo, dose 6-8 ng
[11] = Drug metabolism in human liver microsomes assessed as retention time of 5-(2-((4-(hydroxymethyl)phenyl)amino)thiazol-4-yl)-N-phenylisoxazole-3-carboxamide at 250 nM by HPLC-MS/MS analysis; format: ADME, Microsome; conditions: 0.25 µM; outline: as §2
Mycobacterium marinum [12] = test: Antitubercular activity against Mycobacterium marinum ATCC BAA-535 assessed as inhibition of bacterial growth measured after 3 weeks by broth microdilution method; format: functional; conditions: ATCC BAA-535, 504 h
[13] = Drug metabolism in human liver microsomes assessed as retention time of 5-(2-((3-hydroxy-4-methylphenyl)amino)thiazol-4-yl)-N-(pyridin-2-yl)isoxazole-3-carboxamide at 250 nM by HPLC-MS/MS analysis; format: ADME, Microsome; conditions: 0.25 µM; outline: as §2
[14] = Drug metabolism in human liver microsomes assessed as retention time of 5-(2-((4-(hydroxymethyl)phenyl)amino)thiazol-4-yl)-N-(pyridin-2-yl)isoxazole-3-carboxamide at 250 nM by HPLC-MS/MS analysis; format: ADME, Microsome; conditions: 0.25 µM; outline: as §2
[15] = Drug metabolism in human liver microsomes assessed as 5-(2-((3-hydroxy-4-methylphenyl)amino)thiazol-4-yl)-N-(pyridin-2-yl)isoxazole-3-carboxamide formation at 100 uM measured after 180 mins by HR-MS analysis; format: ADME, Microsome; conditions: 3 h; outline: as §1
[16] = Drug metabolism in human liver microsomes assessed as 5-(2-((4-(hydroxymethyl)phenyl)amino)thiazol-4-yl)-N-(pyridin-2-yl)isoxazole-3-carboxamide formation at 100 uM measured after 180 mins by HR-MS analysis; format: ADME, Microsome; conditions: 3 h; outline: as §1

For Cc1ccc(Nc2nc(-c3cc(C(=O)Nc4ccccc4)no3)cs2)cc1, the Drug metabolism [1] was “Metabolite_Detected”, the t1/2 [2] was 35 min and the Activity (Mycobacterium marinum [3]) was “Active”. The Drug metabolism [4] was “Metabolite_Detected”, the MIC90 [5] was 1 µg/mL (≈ 2.66 µM) and the Activity [6] was “Toxic”. For the same molecule, the Retention_time [7] was 23.65 min, the IC50 at 72 h [8] was 88 µg/mL (≈ 234 µM) and the Retention_time [9] was 25.44 min. For the same molecule, the Activity [10] was “Toxic”, the Retention_time [11] was 22.95 min and the MIC90 (Mycobacterium marinum [12]) was 0.5 µg/mL (≈ 1.33 µM).

Cc1ccc(Nc2nc(-c3cc(C(=O)Nc4ccccn4)no3)cs2)cc1 gave a Retention_time [13] of 23.73 min, a Retention_time [14] of 21.01 min and a t1/2 [2] of 16 min. For the same molecule, the Drug metabolism [15] was “Metabolite_Detected”, the MIC90 [5] was 0.5 µg/mL (≈ 1.32 µM) and the Drug metabolism [16] was “Metabolite_Detected”. It also gave a Retention_time [7] of 21.97 min, an IC50 at 72 h [8] of 22 µg/mL (≈ 58.3 µM) and an MIC90 (Mycobacterium marinum [12]) of 0.5 µg/mL (≈ 1.32 µM).
